{
  "source": "ChEMBL document CHEMBL1687770",
  "about": "“Activity of a trisubstituted pyrrole in inhibiting sporozoite invasion and blocking malaria infection” (2010)",
  "key": {"[1]": {"test_system": "Plasmodium berghei", "test": "Inhibition of Plasmodium berghei NK65 motility up to 10 uM after 2 hrs", "format": "functional, organism-based", "how_it_was_run": "(§1)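 Gliding assay. Slides were coated with anti-CSP MAb 3D11 (10 μg/ml). P. berghei NK65 sporozoites (1 × 10⁴/well) were added with compound at 0.5, 2 or 10 μM in DMEM with 3% BSA and incubated 2 h at 37°C. Wells were fixed with paraformaldehyde and blocked. Trails were stained with biotinylated 3D11 and streptavidin-FITC.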"}, "[2]": {"test_system": "Plasmodium yoelii", "test": "Antimalarial activity against Plasmodium yoelii 17XNL infected in Swiss-Webster mouse liver assessed as prevention of appearance of blood-stage parasites at 50 mg/kg, ip administered first dose 15 mins before infection and second and third doses given 6 hrs and 12 hrs postinfection measured up to 22 days", "format": "functional, organism-based", "parameters": "dose 50 mg/kg", "how_it_was_run": "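Female Swiss-Webster mice (6–8 weeks, n = 10) were given 50 mg/kg ip in PBS, or PBS alone. Doses were given 15 min before iv injection of P. yoelii 17XNL sporozoites (5 × 10³/mouse), then at 6 h and 12 h p.i. Blood-stage parasites were checked daily on Giemsa-stained smears for up to 3 weeks.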"}, "[3]": {"test_system": "Plasmodium berghei", "test": "Antimalarial activity against Plasmodium berghei NK65 infected in human HepG2 cells assessed as inhibition of transformation of sporozoites into liver stage at 10 uM treated 3 hrs after infection measured 40 hrs after drug washout", "format": "functional, organism-based", "how_it_was_run": "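Compound at 10 μM was added to HepG2 cultures 3 h after P. berghei NK65 sporozoite addition. Liver stages were detected at 40 h p.i. by MAb 2E6/FITC immunofluorescence and counted. Compared with untreated wells by t test. At least three experiments, in duplicate.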"}, "[4]": {"test_system": "Plasmodium berghei", "test": "Antimalarial activity against Plasmodium berghei NK65 assessed as reduction of number of complex trails up to 10 uM relative to untreated control", "format": "functional", "parameters": "scale not given: the % may be the effect or the level left", "how_it_was_run": "as §1"}, "[5]": {"test_system": "Plasmodium berghei", "test": "Antimalarial activity against Plasmodium berghei NK65 infected in human HepG2 cells assessed as reduction of liver stage parasites level at 2 uM treated for 3 hrs measured 40 hrs after drug washout", "format": "functional, organism-based", "how_it_was_run": "(§2)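 HepG2 cells were infected with P. berghei NK65 sporozoites (5 × 10⁴/well) in the presence of compound. The compound-containing medium was removed 3 h after infection. Liver stages at 40 h p.i. were immunostained with MAb 2E6 and FITC secondary, then counted by fluorescence microscopy. At least three experiments, in duplicate.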"}, "[6]": {"test_system": "Plasmodium berghei", "test": "Antimalarial activity against Plasmodium berghei NK65 infected in human HepG2 cells assessed as reduction of liver stage parasites level treated for 12 hrs measured 40 hrs after drug washout", "format": "functional, organism-based", "how_it_was_run": "(§3)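 P. berghei NK65 sporozoites from mosquito salivary glands (5 × 10⁴/well) added to HepG2 cells seeded the day before in DMEM/10% FCS, with compound at 0.5, 2 or 10 μM. At 12 h p.i. the medium was replaced with compound-free medium. Liver stages at 40 h p.i. were stained with MAb 2E6 and FITC anti-mouse IgG and counted by fluorescence microscopy. At least three experiments, each in duplicate.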"}, "[7]": {"test_system": "Plasmodium berghei", "test": "Antimalarial activity against Plasmodium berghei NK65 infected in human HepG2 cells assessed as reduction of liver stage parasites level at 2 uM treated for 12 hrs measured 40 hrs after drug washout", "format": "functional, organism-based", "how_it_was_run": "as §3"}, "[8]": {"test_system": "Plasmodium berghei", "test": "Antimalarial activity against Plasmodium berghei ANKA infected through mosquito bite in C57BL/6 mouse liver assessed as increase of average prepatent period at 50 mg/kg, ip administered first dose 15 mins before infection and second and third doses given 6 hrs and 12 hrs postinfection measured up to 22 days (reference value: 2.66 +/- 0.57 days)", "conditions": "route intraperitoneal"}, "[9]": {"test_system": "Plasmodium berghei", "test": "Antimalarial activity against PbPKG knockout Plasmodium berghei NK65 infected in human HepG2 cells assessed as reduction of liver stage parasites level treated before infection measured 40 hrs after drug washout", "format": "functional, organism-based"}, "[10]": {"test_system": "Plasmodium berghei", "test": "Antimalarial activity against Plasmodium berghei NK65 infected in human HepG2 cells assessed as inhibition of transformation of sporozoites into liver stage at 10 uM treated for 3 hrs measured 40 hrs after drug washout", "format": "functional, organism-based", "how_it_was_run": "as §2"}, "[11]": {"test_system": "Plasmodium yoelii", "test": "Antimalarial activity against Plasmodium yoelii 17XNL infected in Swiss-Webster mouse liver assessed as reduction liver-stage infection at 50 mg/kg, ip administered 15 mins before infection measured up to 22 days", "format": "functional, organism-based", "parameters": "dose 50 mg/kg", "how_it_was_run": "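Female Swiss-Webster mice (6–8 weeks, n = 3) received one ip dose of 50 mg/kg in PBS, or PBS alone, before iv infection with P. yoelii 17XNL sporozoites (1 × 10⁴/mouse). The prepatent period was followed by daily Giemsa-stained blood smears.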"}, "[12]": {"test_system": "Plasmodium yoelii", "test": "Antimalarial activity against Plasmodium yoelii infected in Swiss-Webster mouse liver assessed as reduction of parasite burden at 50 mg/kg, ip administered 15 mins before infection measured up to 22 days relative to PBS treated group", "conditions": "route intraperitoneal"}, "[13]": {"test_system": "Plasmodium yoelii", "test": "Antimalarial activity against Plasmodium yoelii 17XNL infected in Swiss-Webster mouse liver assessed as reduction of parasite burden at 50 mg/kg, ip administered 15 mins before infection measured up to 22 days relative to PBS treated group", "format": "functional", "conditions": "route intraperitoneal"}, "[14]": {"test_system": "Plasmodium berghei", "test": "Antimalarial activity against Plasmodium berghei NK65 infected in human HepG2 cells assessed as inhibition of sporozoite invasion after 1 hr", "format": "functional", "how_it_was_run": "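HepG2 cells were infected with P. berghei NK65 sporozoites (5 × 10⁴/well) with compound at 0.5, 2 or 10 μM for 1 h at 37°C. Cells were fixed with 4% paraformaldehyde and double-stained to tell intracellular from extracellular sporozoites. Intracellular sporozoites were counted.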"}, "[15]": {"test_system": "Plasmodium berghei", "test": "Antimalarial activity against PbPKG knockout Plasmodium berghei NK65 infected in human HepG2 cells assessed as reduction of liver stage parasites level treated for 3 hrs measured 40 hrs after drug washout", "format": "functional, organism-based"}},
  "note": "Calls of active or inactive are those of the source. No cut-off for these calls is given here.",
  "data": [
    {"smiles": "CN1CCC(c2cc(-c3ccncc3)c(-c3ccc(F)cc3)[nH]2)CC1", "values": [
      {"measurement": "inhibition", "setting": "[1]", "value": "inactive"},
      {"measurement": "Activity", "setting": "[2]", "value": "Active"},
      {"measurement": "inhibition", "setting": "[3]", "value": "inactive"},
      {"measurement": "Activity", "setting": "[4]", "value": 50, "unit": "%"},
      {"measurement": "Activity", "setting": "[5]", "value": "Active"},
      {"measurement": "Activity", "setting": "[6]", "value": "Dose dependent effect"},
      {"measurement": "Activity", "setting": "[7]", "value": "Active"},
      {"measurement": "Time", "setting": "[8]", "value": 5.33, "unit": "days"},
      {"measurement": "Activity", "setting": "[9]", "value": "inactive"},
      {"measurement": "inhibition", "setting": "[10]", "value": "Active"},
      {"measurement": "Activity", "setting": "[11]", "value": "Active"},
      {"measurement": "fold change (FC)", "setting": "[12]", "value": ">1000"},
      {"measurement": "fold change (FC)", "setting": "[13]", "value": ">1000"},
      {"measurement": "INH", "setting": "[14]", "value": ">1", "unit": "µM"},
      {"measurement": "Activity", "setting": "[15]", "value": "Active"}
    ]}
  ]
}
